Screening results: PubChem, Johns Hopkins Ion Channel Center
In the library only some 3.7% were active in any assay of this set; here they are far more common.
Kir21 inh – Kir2.1 (mouse) channel inhibition; P35561; HEK293-Kir2.1, FluxOR thallium flux fluorescence; active compounds read low; B-score at 10 µM; 310,000 tested, 0.85% active; AID 1672;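 active = fluorescence ratio B-score at or below minus 3 SD of library scores, with starting-brightness B-score within 2 SD, cut at about -4.2 in these data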;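 also: channel flux triggered by added potassium and thallium sulfate stimulus; B-score of peak minus minimum fluorescence over baseline after thallium stimulus; more negative B-score means stronger Kir2.1 block with less thallium influx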
Target sequence (P35561 whole entry, looked up): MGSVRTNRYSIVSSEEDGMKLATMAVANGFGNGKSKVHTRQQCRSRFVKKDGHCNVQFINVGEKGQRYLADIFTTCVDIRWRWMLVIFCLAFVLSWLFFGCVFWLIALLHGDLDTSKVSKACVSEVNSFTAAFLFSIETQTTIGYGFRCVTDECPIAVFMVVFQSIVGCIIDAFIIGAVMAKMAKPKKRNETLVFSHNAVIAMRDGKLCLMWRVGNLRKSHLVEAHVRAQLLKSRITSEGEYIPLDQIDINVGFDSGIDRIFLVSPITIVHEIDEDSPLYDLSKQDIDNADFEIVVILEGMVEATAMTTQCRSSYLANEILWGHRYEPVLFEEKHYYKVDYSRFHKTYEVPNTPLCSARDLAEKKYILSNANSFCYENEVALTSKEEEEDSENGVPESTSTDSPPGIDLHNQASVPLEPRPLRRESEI
hERG protect – hERG (human) protection from proarrhythmic block; Q12809; CHO-hERG, FluxOR thallium flux, dofetilide IC70 present; activation (rescue from dofetilide block), less the hit threshold, % at 10 µM; 310,000 tested, 0.51% active; AID 1511;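 active = activation above the mean of controls blocked by dofetilide plus 5 SD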;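 also: thallium influx through hERG after potassium depolarization seen as dye fluorescence rise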
KCNK3 inh – human KCNK3 channel inhibition, primary screen; O14649; CHO-KCNK3 thallium flux, FluxOR fluorescence; active compounds read low; B-score at 10 µM; 340,000 tested, 0.84% active;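 active = B-score under library mean minus 4 SD, starting fluorescence ratio at most library mean plus 5 SD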;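 also: more negative B-score means stronger inhibition of thallium flux through KCNK3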
KCNQ1 block – human KCNQ1 channel inhibition; P51787; CHO-K1 KCNQ1, FluxOR thallium flux fluorescence; active compounds read high; B-score at 10 µM; 310,000 tested, 1.3% active;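 active = compounds whose thallium flux B-score, printed positive for inhibition, exceeds three library SD while starting fluorescence stays within three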;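 also: channel opened by potassium depolarization with thallium stimulus after 20 min compound exposure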
KCNQ1 act – potentiators or activators of human KCNQ1 potassium channel; 310,000 tested, 0.35% active; P51787; CHO-K1 KCNQ1, thallium flux FluxOR fluorescence; active compounds read high; B-score at 10 µM;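 active = fluorescence ratio B-score, a plate-corrected score, at least three library SD, with initial intensity B-score within 5 SD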
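Schedule – 37 °C overnight plating, 90-min dark dye load, 20-min compound pretreatment · System – stable KCNQ1 CHO-K1 line · Probe or stimulus – thallium- and potassium-containing depolarizing buffer · Measured by – kinetic FluxOR fluorescence, 10 s baseline plus 110 s post-stimulus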
KCNK9 block – human KCNK9 channel inhibition; Q9NPC2; HEK293 KCNK9, FluxOR thallium flux fluorescence; active compounds read low; B-score at 10 µM; 310,000 tested, 1.2% active;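 active = ratio B-score over 3 SD below the library mean, with starting fluorescence within 5 SD of its mean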;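 also: negative B-score means less thallium flux so channel inhibition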
KCNK9 block conf – human KCNK9 inhibitor confirmation. inhibition, % at 10 µM. HEK293 KCNK9 cells, FluxOR thallium flux fluorescence. 4,900 tested, 43% active. shares compounds with KCNK9 block;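 active = thallium signal inhibited by more than 5 SD of the compound-free buffer control wells, on both duplicate plates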
Kir21 sel – tests whether KCNK9 modulators also affect mouse Kir2.1; inhibition, % at 10 µM; shares compounds with KCNK9 block; Kir2.1 cells, FluxOR thallium flux fluorescence; 4,900 tested, 4% active; AID 492993;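 active = thallium signal drop more than 5 SD beyond the mean of the no-compound control wells, seen in both duplicate plates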;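 also: signal is fluorescence rise after thallium addition divided by baseline fluorescence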
HEK293 Tl ctr – non-induced cell nonspecific activity of KCNK9 modulators | shares compounds with KCNK9 block | non-induced KCNK9-HEK293, FluxOR thallium flux | inhibition, % at 10 µM | 4,900 tested, 40% active | AID 492997;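 active = thallium signal drop beyond 5 SD of the untreated control mean, on both duplicate plates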
Numbers stand for hits; 0 = inactive; - = no result shown.

SMILES	Kir21 inh	hERG protect	KCNK3 inh	KCNQ1 block	KCNQ1 act	KCNK9 block	KCNK9 block conf	Kir21 sel	HEK293 Tl ctr
CCOC(=O)C1(Cc2ccccc2)CCN(Cc2cccc3nccnc23)CC1	0	0	0	0	0	0	0	0	0
O=C(O)c1cc2ccccc2c(N=Nc2cccnc2)c1O	0	0	0	0	0	0	-	-	-
Cc1nn2c(N3CCCC3)cc(C(C)C)nc2c1-c1ccccc1	0	0	0	0	0	-8.33	58.0%	0	45.0%
CCc1ccc(-c2csc(NC(=O)C3=NN(c4ccccc4)C(=O)CC3)n2)cc1	0	0	0	0	0	0	0	0	0
CC(C)NC(C(=O)Nc1cc(Cl)cc(Cl)c1)c1ccccc1 (stereo not drawn)	0	0	0	0	0	-9.3	34%	0	25%
CCOC(=O)C1(CCc2ccccc2)CCN(Cc2ccc(C(=O)OC)cc2)CC1	0	0	0	0	0	0	-	-	-
COc1ccc(C(=O)C2CCCN(C(=O)c3cc(C(C)C)no3)C2)cc1F (stereo not drawn)	0	0	0	0	0	0	0	0	0
Cc1[nH]c2ccc(F)cc2c1CCN(Cc1ccncc1)C(=S)Nc1cccc(F)c1	0	0	0	7	0	-8.13	36.0%	0	27.0%
O=C(NCc1ccccc1)C1(c2ccccc2)CCN(S(=O)(=O)c2ccccc2)CC1	0	0	0	0	0	0	0	0	0
Cc1cccc(Cl)c1NC(=S)NCCc1ccccn1	0	0	0	0	0	-8.2	44%	0	28%
O=C(OC1CCN(c2ncc(C(F)(F)F)cc2Cl)CC1)c1ccc(Cl)cc1	0	0	0	0	0	0	0	0	0
CCCCNC(=O)[C@H]1C[C@H]1[C@@H](O)[C@H](CO)NC(=O)[C@H](Cc1ccccc1)NC(=O)OC(C)(C)C	0	0	0	0	0	0	0	0	0
O=C(O)c1cnc(-c2ccccc2)nc1Sc1ccc(Cl)cc1Cl	0	0	0	0	0	0	0	0	0
CCOC(=O)c1c(-c2ccccc2)csc1NC(=O)c1nn(CC)cc1Br	0	0	0	0	0	0	-	-	-
CCOC(=O)c1c(NC(=O)C(C)Sc2cn(C)c3ccccc23)sc2c1CCC2 (stereo not drawn)	0	0	0	0	0	0	0	0	0
CCCn1c(C)cc(C(=O)CSc2nc3ccccc3c(=O)n2Cc2ccco2)c1C	0	0	0	0	0	0	0	0	0
Clc1ccc(-c2nnc(-c3ccco3)o2)cc1	0	0	0	0	0	0	-	-	-
Cc1cc(C)c2c(=O)n(CC(=O)N3CCC(Cc4ccccc4)CC3)sc2n1	0	0	-	0	0	0	-	-	-
Cc1c(/C=N/n2cnnc2)c2ccccc2n1CCOc1ccc(Cl)cc1	0	0	0	0	0	-8.2	0	0	0
COc1cc2c(Cc3ccccc3)cncc2cc1O	-	-	0	-	-	-	-	-	-
Cc1ccc2oc(=O)n(CC(=O)OCCC(C)C)c2c1	0	0	0	0	0	0	-	-	-
CCc1ccccc1NC(=O)c1ccc(NCCc2ccccc2)c([N+](=O)[O-])c1	0	0	0	0	0	-8.7	0	0	30%
COC(=O)C1=C(C)N(Cc2ccccc2)C(=NCc2ccc(OC)cc2)N[C@H]1c1ccccc1	-	-	0	-	-	-	-	-	-
CCC(C)(C)n1nnnc1C(C(C)C)N(Cc1ccco1)Cc1cc2cc3c(cc2[nH]c1=O)OCO3 (stereo not drawn)	0	0	0	0	0	-10.4	42.5%	0	41.5%
CCc1nc(C)cn1S(=O)(=O)c1ccc(Cl)c(Cl)c1Cl	0	0	0	0	0	0	-	-	-
SMILES	Kir21 inh	hERG protect	KCNK3 inh	KCNQ1 block	KCNQ1 act	KCNK9 block	KCNK9 block conf	Kir21 sel	HEK293 Tl ctr
CCOc1ccc(CN(C)CC(=O)Nc2cc(C)c(C)cc2[N+](=O)[O-])cc1	0	0	0	0	0	0	0	0	0
CC(=O)N1c2c(cc(Br)cc2S(=O)(=O)NCc2cccnc2)CC1C (stereo not drawn)	0	0	0	0	0	0	-	-	-
COc1ccc(OC)c(NC(=O)NC2CCCc3ccccc32)c1 (stereo not drawn)	0	0	0	0	0	0	-	-	-
CCN(CC)C(=O)C12CC3CC(CC(Br)(C3)C1)C2	0	0	0	0	0	0	-	-	-
CCOC(=O)c1c(NC(=O)CSc2c[nH]c3ccccc23)sc2c1CCCC2	0	0	0	0	0	0	0	0	0
CC(=NNc1ccc([N+](=O)[O-])cn1)c1ccc(N)cc1	-	-	0	-	-	-	-	-	-
CCCCc1c(O)nc(SCC(=O)c2ccccc2)n(-c2ccccc2OC)c1=O	0	0	0	0	0	-13	51%	0	25%
CC(C)(C)SCCNC(=O)CN(c1ccccc1)S(=O)(=O)c1ccc(F)cc1	0	0	0	0	0	0	-	-	-
CCC1CN(C(=O)NCc2cccc(OC)c2)c2ccccc2O1 (stereo not drawn)	0	0	0	0	0	0	0	0	0
O=C(C1CCN(S(=O)(=O)c2ccc(F)cc2)CC1)N1CC=C(c2ccccc2)CC1	0	0	0	0	0	0	-	-	-
COc1ccccc1CN1CCN(Cc2nc(Cc3ccccc3)no2)CC1	0	0	0	0	0	0	0	0	0
Cc1cc(C)n(CC(O)COc2ccc(Cl)cc2Cl)n1 (stereo not drawn)	0	0	0	0	0	0	-	-	-
CCC1=NN2C(=N)/C(=C/c3cc(C)n(Cc4ccccc4)c3C)C(=O)N=C2S1	0	0	0	0	0	0	-	-	-
NC(=O)NCCCC(=O)NCC(c1ccccc1Cl)c1c[nH]c2ccccc12 (stereo not drawn)	0	0	0	0	0	0	-	-	-
O=C(Nc1cccc(-c2csc(Nc3ccccc3)n2)c1)c1ccccc1	0	0	0	0	0	0	0	0	0
Cc1cc(C)c(S(=O)(=O)c2c(C)cccc2C)c(OCC(C)C)n1	0	0	0	0	0	-9.89	59.0%	0	42.5%
COCCn1c(SCc2cccc([N+](=O)[O-])c2)nc2ccccc2c1=O	0	0	0	0	0	-8.8	64%	0	30%
CC1=C([N+](=O)[O-])C(c2cccc(Br)c2)C2=C(N1)c1ccccc1C2=O (stereo not drawn)	0	0	0	10	0	-8.37	53.5%	0	38.0%
CC1CCN(Cc2c(C(=O)N/N=C/c3ccc(OC(C)C)cc3)nnn2-c2nonc2N)CC1	0	0	0	0	0	0	0	0	0
Cn1ccnc1SCC(=O)Nc1cccc(C(F)(F)F)c1	0	0	0	0	0	0	-	-	-
O=C(c1ccc(Cl)c(S(=O)(=O)N2CCOCC2)c1)N(c1ccccn1)C1CCCCC1	0	0	0	0	0	0	0	0	0
